Measurements reported in ChEMBL document CHEMBL3351414, “Novel 9'-substituted-noscapines: synthesis with Suzuki cross-coupling, structure elucidation and biological evaluation” (Eur J Med Chem, 2014).
Calls of active or inactive are those of the source. No cut-off for these calls is given here.

Key:
HT-29 = experiment: Antiproliferative activity against human HT-29 cells assessed as reduction in cell viability after 72 hrs by MTT assay; type: functional, cell-based; conditions: HT-29, 72 h
In short: (§1)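 Cells kept in RPMI-1640 (Jurkat, SEM, RS4;11) or DMEM (A549, HeLa, IGROV-1, HT-29) with 10% FBS plus penicillin/streptomycin. 8×10^3 cells per well were left 18 h at 37 °C in 5% CO2. Medium was then replaced with fresh medium holding graded compound concentrations from 10 mM DMSO stocks. Cells were incubated 72 h and viability read by MTT. IC50 is the mean ± SEM from dose–response curves of at least three independent experiments.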

IGROV-1 = experiment: Antiproliferative activity against human IGROV1 cells assessed as reduction in cell viability after 72 hrs by MTT assay; type: functional, cell-based; conditions: IGROV-1, 72 h; in short: as §1
[1] = Antiproliferative activity against human SEM cells assessed as reduction in cell viability after 72 hrs by MTT assay; type: functional, cell-based; in short: as §1
A549 = experiment: Antiproliferative activity against human A549 cells assessed as reduction in cell viability after 72 hrs by MTT assay; type: functional, cell-based; conditions: A549, 72 h; in short: as §1
LoVo = experiment: Antiproliferative activity against human LoVo cells assessed as reduction in cell viability after 72 hrs by MTT assay; type: functional, cell-based
CCRF-CEM = experiment: Antiproliferative activity against human CEM cells assessed as reduction in cell viability after 72 hrs by MTT assay; type: functional, cell-based
HeLa [2] = experiment: Cell cycle arrest in human HeLa cells assessed as accumulation at G2/M phase at 25 uM after 24 hrs by flow cytometry; type: functional
In short: (§2)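 5×10^5 HeLa or Jurkat cells exposed to graded compound concentrations for 24 h. Cells were fixed in ice-cold 70% ethanol, lysed with RNase A/0.1% Triton X-100 buffer and stained with propidium iodide. DNA content was read by flow cytometry. Phase percentages are mean ± SEM of three independent experiments.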

HeLa [3] = experiment: Effect on PCM1 protein in human HeLa cells assessed as accumulation of pericentriolar material at 25 uM after 24 hrs by immunofluorescence microscopy; type: functional, cell-based
In short: (§3)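 After 24 h at 25 µM, HeLa cells were stained with anti-PCM1 and Alexa-conjugated secondary antibody, with phalloidin-tetramethylrhodamine B for actin and DAPI for nuclei. Cells were imaged by confocal microscopy at 60×.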

CA46 [4] = experiment: Cell cycle arrest in human CA46 cells assessed as reduction in mitotic index by Giemsa staining method relative to control; type: functional; design: scale not given: the % may be the effect or the level left
In short: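 CA46 Burkitt lymphoma cells grown in RPMI 1640 with 17% FBS and 2 mM L-glutamine at 37 °C, 5% CO2, treated 16 h. Cells were swollen 10 min in half-strength PBS, fixed in 0.5% acetic acid–1.5% ethanol, then spread from 25% acetic acid/75% ethanol. Slides were Giemsa-stained. Mitotic cells were those with condensed chromosomes and no nuclear membrane, with ≥200 cells counted per condition.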

HeLa [5] = experiment: Effect on cell morphology in human HeLa cells assessed as disorganization of actin filament at 25 uM after 24 hrs by confocal microscopy relative to control; type: functional, cell-based; in short: as §3
[6] = Antiproliferative activity against human RS4:11 cells assessed as reduction in cell viability after 72 hrs by MTT assay; type: functional, cell-based; conditions: RS4-11, 72 h; in short: as §1
CA46 [7] = experiment: Cell cycle arrest in human CA46 cells assessed as accumulation at G2/M phase at 5 times IC50 by flow cytometry; type: functional
Jurkat [8] = experiment: Cell cycle arrest in human Jurkat cells assessed as accumulation at G2/M phase after 24 hrs by flow cytometry; type: functional, cell-based; in short: as §2
Tubulin [9] = target: T1, Tubulin (Bos taurus, UniProt Q6B856+Q862L2+Q862F3); experiment: Inhibition of bovine brain tubulin assessed as rate of assembly preincubated for 15 mins by turbidimetry
In short: (§4)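 Bovine brain tubulin at 10 µM (1.0 mg/mL) in 0.8 M monosodium glutamate pH 6.6 with 4% DMSO and varying compound was preincubated 15 min at 30 °C, then chilled. GTP was added to 0.4 mM final and the temperature jumped from 0 to 30 °C. Turbidity was followed at 350 nm, scoring either maximum rate or extent of assembly at 20 min.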

HeLa [10] = experiment: Cell cycle arrest in human HeLa cells assessed as accumulation at G2/M phase at 10 to 25 uM after 24 hrs by flow cytometry; type: functional, cell-based; in short: as §2
HeLa [11] = experiment: Effect on cell morphology in human HeLa cells at 25 uM after 24 hrs using phalloidin staining by confocal microscopy; type: functional, cell-based; in short: as §3
PBL [12] = experiment: Cytotoxicity against resting human PBLs assessed as reduction in cell growth; type: cell-based
In short: (§5)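 Peripheral blood lymphocytes from healthy donors, tested either resting (no PHA) or PHA-stimulated. Value is the concentration reducing cell growth by 50%, mean ± SEM of three separate experiments.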

HeLa [13] = experiment: Disruption of microtubule network in human HeLa cells assessed as induction of spherical morphology at 25 uM after 24 hrs by immunofluorescence microscopy; type: cell-based
In short: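 HeLa cells exposed 24 h at 25 µM, fixed in cold 4% formaldehyde for 15 min, and stained with anti-β-tubulin plus Alexa-conjugated secondary antibody, with DAPI counterstain. Cells were imaged by confocal microscopy.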

Tubulin (Bos taurus) = Tubulin (Bos taurus) (UniProt Q6B856+Q862L2+Q862F3); experiment: Displacement of [3H]colchicine from bovine brain tubulin at 500 uM after 10 mins by liquid scintillation counting
HeLa [14] = experiment: Cell cycle arrest in human HeLa cells assessed as accumulation at G2/M phase after 24 hrs by flow cytometry; type: functional, cell-based; in short: as §2
Jurkat [15] = experiment: Cell cycle arrest in human Jurkat cells assessed as accumulation at G2/M phase at 10 to 25 uM after 24 hrs by flow cytometry; type: functional, cell-based; in short: as §2
Tubulin [16] = target: T1, Tubulin; experiment: Inhibition of bovine brain tubulin assessed as extent of assembly preincubated for 15 mins by turbidimetry; in short: as §4
CA46 [17] = experiment: Antiproliferative activity against human CA46 cells assessed as reduction in cell viability after 72 hrs by MTT assay; type: functional, cell-based; conditions: CA46, 72 h
HeLa [18] = experiment: Antiproliferative activity against human HeLa cells assessed as reduction in cell viability after 72 hrs by MTT assay; type: functional, cell-based; in short: as §1
PBL [19] = experiment: Cytotoxicity against PHA-stimulated human PBLs assessed as reduction in cell growth; type: cell-based; in short: as §5

## COc1cccc(-c2c3c(c(OC)c4c2OCO4)[C@H]([C@H]2OC(=O)c4c2ccc(OC)c4OC)N(C)CC3)c1
HT-29
  IC50: 36.1 µM
IGROV-1
  IC50: 57.2 µM
[1]
  IC50: 13 µM
A549
  IC50: > 100 µM
LoVo
  IC50: 29.4 µM
CCRF-CEM
  IC50: 22.3 µM
HeLa [2]
  Activity: >80%
HeLa [3]
  Activity: Active
CA46 [4]
  Activity: 28%
HeLa [5]
  Activity: Active
[6]
  IC50: 7.1 µM
CA46 [7]
  Activity: >80%
Jurkat [8]
  Activity: Dose-dependent effect
Tubulin [9]
  IC50: 170 µM
HeLa [10]
  Activity: Active
HeLa [11]
  Activity: Active
PBL [12]
  IC50: > 200 µM
HeLa [13]
  Activity: 70%
Tubulin (Bos taurus)
  inhibition: 38%
HeLa [14]
  Activity: Dose-dependent effect
Jurkat [15]
  Activity: Active
Tubulin [16]
  IC50: > 400 µM
CA46 [17]
  IC50: 20 µM
HeLa [18]
  IC50: 8.9 µM
PBL [19]
  IC50: > 200 µM
